Compound activity from PubChem.
Kir21 block – inhibitors of mouse Kir2.1 inward-rectifier potassium channel; Inward rectifier potassium channel 2 (Mus musculus), P35561; HEK293-Kir2.1, FluxOR thallium flux fluorescence; active compounds read low; B-score at 10 µM; 310,000 tested, 0.85% active; AID 1672, 2009;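 active means fluorescence ratio B-score at or below minus 3 SD of library scores, with starting-brightness B-score within 2 SD, cut at about -4.2 in these data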;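 further: channel flux triggered by added potassium and thallium sulfate stimulus; B-score of peak minus minimum fluorescence over baseline after thallium stimulus; more negative B-score means stronger Kir2.1 block with less thallium influx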
TRPC4 potent – positive allosteric modulators of TRPC4, primary screen, cell-based, mouse TRPC4beta, HEK293 mu-opioid, Fluo-4 calcium; Short transient receptor potential channel 4 (Mus musculus), Q9QUQ5; DAMGO EC20, Fluo-4 Ca2+ flux; active compounds read high; B-score at 10 µM; 310,000 tested, 0.42% active;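 active means B-score of calcium response area above 5 SD of library B-scores, with initial fluorescence ratio within 5 SD of library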
TRPC6 inhibitor – mouse TRPC6 channel inhibitors, primary screen, cell-based, HEK293, membrane potential dye; ACh-evoked depolarization; active compounds read low; 310,000 tested, 1.1% active; Short transient receptor potential channel 6 (Mus musculus), Q61143; B-score at 10 µM; AID 2553, 2010;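 active means B-score under library mean minus 3 SD, initial fluorescence not abnormally high, positive integrated signal ratio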;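 further: B-score derived from integrated fluorescence ratio over the kinetic read; more negative B-score means stronger inhibition of depolarization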
TRPC4 inh – inhibitors of mouse TRPC4 channel, primary screen, Fluo4 calcium, HEK293 TRPC4beta/mu-opioid cells; Short transient receptor potential channel 4 (Mus musculus), Q9QUQ5; DAMGO-evoked Fluo4 calcium flux; active compounds read low; B-score at 10 µM; 300,000 tested, 0.39% active;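 active means B-score over 3 SD under the library average, no early fluorescence shift, positive overall ratio signal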
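Signal: kinetic Fluo4 fluorescence imaging of calcium influx. Material: stable TRPC4beta/mu-opioid receptor HEK293 cells. Probe or stimulus: DAMGO in two steps, submaximal then maximal.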
TRPC4 agonist – activators of mouse TRPC4 channel, primary screen, Fluo4 calcium, HEK293 TRPC4beta/mu-opioid cells | Short transient receptor potential channel 4 (Mus musculus), Q9QUQ5 | Fluo4 calcium fluorescence; active compounds read high | B-score at 10 µM | 310,000 tested, 0.49% active;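 active means B-score above 5 SD of library B-scores, and initial fluorescence ratio not above library mean plus 5 SD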;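 further: positive B-score marks a calcium rise read as TRPC4 activation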
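Test system: HEK293 cells stably co-expressing mouse TRPC4beta and mu-opioid receptor | Schedule: Fluo4 dye loading 45 min at room temperature, 110 s recording | Measured by: Kinetic Fluo4 calcium fluorescence, 5 s baseline at 1 Hz | Evaluation: B score of integrated ratio | Controls: Buffer (low) and maximal DAMGO (high)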
TRPC6 activator – mouse TRPC6 channel activators, primary screen, cell-based, HEK293, membrane potential dye; HEK293-TRPC6 membrane potential dye fluorescence; active compounds read high; Short transient receptor potential channel 6 (Mus musculus), Q61143; AID 2550, 2010; B-score at 10 µM; 310,000 tested, 0.13% active;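 active means B-score of the integrated fluorescence ratio above library mean plus 3 SD, and starting fluorescence ratio within library mean plus 5 SD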;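 further: higher score means more depolarization so channel activation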
HEK293 MPD ctr – parental HEK293 membrane potential modulation, confirmation, counter-screen for TRPC6 modulator project, cell-based; shares compounds with TRPC6 inhibitor; membrane potential dye fluorescence; membrane potential signal change, % at 10 µM; 2,400 tested, 51% active; AID 488924, 2010;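 active means membrane potential signal moves up or down beyond 5 SD from buffer-only wells, on both duplicate plates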
HEK293 MPD ctr 2 – parental HEK293 nonspecific activity of TRPC6 modulators, second screen; shares compounds with TRPC6 inhibitor; membrane potential dye fluorescence; after compound, maximal acetylcholine stimulation; inhibition, % at 10 µM; 2,400 tested, 14% active;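 active means membrane potential signal drops by more than 5 SD from the mean control signal, in both duplicate plates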
TRPC4/MOR mod – TRPC4 modulation by TRPC6 hit compounds, confirmation, selectivity assay for TRPC6 modulator project, cell-based, HEK293 TRPC4/mu-opioid, membrane potential dye, mouse. shares compounds with TRPC6 inhibitor. membrane potential fluorescence. percent change from control (negative = decrease, positive = increase), % at 10 µM. 2,400 tested, 69% active. AID 488927, 2010;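 active means membrane potential signal moved up or down beyond 5 SD of buffer control wells, in both duplicate plates, actives on both sides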
TRPC4 ctr inh 2 – mouse TRPC4 off-target activity of TRPC6 modulators, second screen; shares compounds with TRPC6 inhibitor; 2,400 tested, 55% active; HEK293 TRPC4/mu-opioid, membrane potential dye fluorescence; stimulated with maximal-effect DAMGO; inhibition, % at 10 µM;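 active means drop in membrane potential signal beyond 5 SD of the control wells in both duplicate plates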;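 further: TRPC4 counter screen for TRPC6 hits run under conditions tuned for TRPC6 not TRPC4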
TRPC6 block conf – mouse TRPC6 channel inhibitors, confirmation, HEK293 cells, membrane potential dye, duplicate | shares compounds with TRPC6 inhibitor | ACh-evoked depolarization | inhibition, % at 10 µM | 3,300 tested, 43% active | AID 488960, 2010;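 active means fluorescence ratio falls more than 5 SD below the full-stimulation control mean, in both duplicate runs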;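 further: integrated fluorescence ratio of peak minus minimum over baseline after agonist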
TRPC6 act confirm – mouse TRPC6 channel activators, confirmation, HEK293 cells, membrane potential dye, duplicate. shares compounds with TRPC6 inhibitor. HEK293-TRPC6 membrane potential dye fluorescence, FDSS. activation, % at 10 µM. 2,800 tested, 11% active;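 active means ratio signal rise beyond 5 SD above unstimulated control wells' mean, seen in both duplicate runs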
Each line names hits and unclear results; the compound was inactive in the other large screens (follow-up assays come after a bar, where shown). An excerpt weighted towards active compounds, which were near 2.9% of everything screened.

COc1ccc(-c2cc3nc(C)cc(NCCO)n3n2)cc1	TRPC6 inhibitor -8.97 | HEK293 MPD ctr -300.0% | HEK293 MPD ctr 2 inactive | TRPC4/MOR mod -48.5% | TRPC4 ctr inh 2 49.0% | TRPC6 block conf 71.5% | TRPC6 act confirm inactive
COc1ccccc1OCC(=O)Nc1cc(S(=O)(=O)N2CCCCC2)ccc1N1CCCCC1	none
O=C(NCCc1c[nH]c2ccccc12)/C(=C/c1cccnc1)NC(=O)c1cccs1	none
COc1cccc(CNCc2ccc(OC)c3ccccc23)c1OC	none
COc1cccc(-c2nnc(SC(C(=O)c3c[nH]c4ccccc34)c3ccccc3)n2C)c1 (centres undefined)	none
CCOC(=O)c1cc2[nH]c3ccccc3c2[n+](-c2ccc([N+](=O)[O-])cc2)c1C	TRPC6 inhibitor -7.6 | HEK293 MPD ctr -275.0% | HEK293 MPD ctr 2 inactive | TRPC4/MOR mod -49.5% | TRPC4 ctr inh 2 56.0% | TRPC6 block conf 60.0% | TRPC6 act confirm inactive
O=C(CSCc1cnn(-c2ccccc2)c1-n1cccc1)NCc1ccccn1	Kir21 block -4.4, TRPC6 inhibitor -6.3 | HEK293 MPD ctr inactive | HEK293 MPD ctr 2 inactive | TRPC4/MOR mod 11% | TRPC4 ctr inh 2 inactive | TRPC6 block conf inactive
Cc1[nH]c2c(C)cccc2c1CCNC(=O)C1CCCCC1C(=O)OCC(F)(F)F (centres undefined)	none
C=CCn1c(SCCN2CCCC2)nc2c([nH]c3ccccc32)c1=O	TRPC4 potent 17, TRPC6 inhibitor -8.6 | HEK293 MPD ctr inactive | HEK293 MPD ctr 2 inactive | TRPC4/MOR mod -18% | TRPC4 ctr inh 2 66% | TRPC6 block conf 53% | TRPC6 act confirm inactive
O=C1C(=O)c2c(C(=O)c3ccccc3)coc2-c2ccccc21	TRPC6 inhibitor -6.2 | HEK293 MPD ctr -79.5% | HEK293 MPD ctr 2 inactive | TRPC4/MOR mod -18.5% | TRPC4 ctr inh 2 71.5% | TRPC6 block conf 60.5% | TRPC6 act confirm inactive
CCOc1ccc2nc(SCC(=O)NC3CCCc4ccccc43)sc2c1 (centres undefined)	none
CCCCCc1cc(O)c2c(C)cc(=O)oc2c1	none
CCn1c(SCC(=O)N/N=C/C=C\c2ccco2)nc2ccccc21	none
O=C(c1cccc(C(=O)N2CCN(c3ccccc3F)CC2)n1)N1CCN(c2ccccc2F)CC1	TRPC6 inhibitor -10, TRPC6 activator 12 | HEK293 MPD ctr 142% | HEK293 MPD ctr 2 inactive | TRPC4/MOR mod 29% | TRPC4 ctr inh 2 64% | TRPC6 block conf 88% | TRPC6 act confirm 130%
